Converted amounts (≈) assume the structure as drawn.
Columns and labels:
Mus musculus [1] = organism: Mus musculus; assay: Activation of UTRN promoter in mouse H2K cells assessed as upregulation of UTRN production after 48 hrs by luciferase reporter linked assay; assay type: functional, cell-based
Procedure, shortened: (§1)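 H2K myoblasts stably carrying a utrophin (UTRN) promoter–luciferase reporter were plated 24 h before dosing and exposed to compound for 48 h. Luciferase was read by luminescence (Steady-Glo). The primary screen was at 10 μM and the secondary at six concentrations for EC50, both in triplicate. Non-EC50 values are % of the reference upregulator's maximum, given with the concentration at maximum.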

[2] = Half life in human liver microsomes; assay type: ADME, Microsome
Mus musculus [3] = organism: Mus musculus; assay: Activation of UTRN promoter in mouse H2K cells assessed as upregulation of UTRN production at 10 uM after 48 hrs by luciferase reporter linked assay; assay type: functional; procedure, shortened: as §1
Mus musculus [4] = assay: AUC in CD1 mouse at 10 mg/kg, ip; assay type: ADME, organism-based, Plasma; design: dose 10 mg/kg, route intraperitoneal; conditions: in vivo
Procedure, shortened: (§2)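 Male CD1 mice were dosed i.p. at 10 mg/kg in 95% PBS containing 0.1% Tween 20 and 5% DMSO. Plasma was sampled at 5–360 or 5–480 min. AUC is in μg.min/mL. Half-life was not calculated where the log concentration–time plot lacked a linear region of at least three points.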

Mus musculus [5] = assay: Cmax in CD1 mouse at 10 mg/kg, ip; assay type: ADME, organism-based; design: dose 10 mg/kg, route intraperitoneal; conditions: in vivo; procedure, shortened: as §2
Mus musculus [6] = organism: Mus musculus; assay: Activation of UTRN promoter in mouse H2K cells assessed as upregulation of UTRN production at 10 uM after 72 hrs by RT-PCR analysis; assay type: functional
Procedure, shortened: (§3)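 H2K cells were seeded at 25000 per well, left 24 h, then dosed for 72 h in 1% DMSO final. Total RNA was extracted and reverse transcribed. qPCR used an amplicon spanning the UTRN exon 3–4 boundary, with β-actin as the endogenous control, and was quantified by ΔΔCT. Values are % UTRN relative to DMSO control (=100), with P value.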

[7] = Aqueous solubility of the compound by turbidimetry; assay type: physicochemical; conditions: buffer
Procedure, shortened: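 Turbidimetric aqueous solubility, reported as the final test compound concentration.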

[8] = Half life in mouse liver microsomes; assay type: ADME, Microsome
Mus musculus [9] = assay: Tmax in CD1 mouse at 10 mg/kg, ip; assay type: ADME, organism-based; design: dose 10 mg/kg, route intraperitoneal; conditions: in vivo; procedure, shortened: as §2
Mus musculus [10] = assay: Half life in CD1 mouse at 10 mg/kg, ip; assay type: ADME, organism-based; design: dose 10 mg/kg, route intraperitoneal; conditions: in vivo; procedure, shortened: as §2
Mus musculus [11] = organism: Mus musculus; assay: Activation of UTRN promoter in mouse H2K cells assessed as upregulation of UTRN production at 3 uM after 48 hrs by luciferase reporter linked assay; assay type: functional; procedure, shortened: as §1
Mus musculus [12] = organism: Mus musculus; assay: Activation of UTRN promoter in mouse H2K cells assessed as upregulation of UTRN production at 30 uM after 48 hrs by luciferase reporter linked assay; assay type: functional; procedure, shortened: as §1
Mus musculus [13] = organism: Mus musculus; assay: Activation of UTRN promoter in mouse H2K cells assessed as upregulation of UTRN production at 3 uM after 72 hrs by RT-PCR analysis; assay type: functional; procedure, shortened: as §3
[14] = AUC in CD1 mouse at 50 mg/kg, ip; assay type: ADME, organism-based; design: dose 50 mg/kg, route intraperitoneal; conditions: plasma
Procedure, shortened: (§4)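 Male CD1 mice were given 50 mg/kg i.p. in 95% PBS with 0.1% Tween 20 and 5% DMSO. Plasma was sampled at 0.08, 0.25, 0.5, 1, 2, 4, 8 and 24 h in three animals, and values are the mean in ng/mL.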

[15] = Tmax in CD1 mouse at 50 mg/kg, ip; assay type: ADME, organism-based; design: dose 50 mg/kg, route intraperitoneal; conditions: in vivo; procedure, shortened: as §4
[16] = Cmax in CD1 mouse at 50 mg/kg, ip; assay type: ADME, organism-based; design: dose 50 mg/kg, route intraperitoneal; conditions: in vivo; procedure, shortened: as §4

## CC(C)C(=O)Nc1ccc2oc(-c3cccc(Cl)c3Cl)nc2c1
Mus musculus [1]; Mus musculus, H2K, 48 h
  EC50: 10 µM

## CCS(=O)(=O)c1ccc2oc(-c3ccc(Cl)cn3)nc2c1
Mus musculus [1]; Mus musculus, H2K, 48 h
  EC50: > 30 µM

## CC(=O)Nc1ccc2oc(-c3ccccc3)nc2c1
Mus musculus [1]; Mus musculus, H2K, 48 h
  EC50: 3 µM

## CC(C)C(=O)Nc1ccc2[nH]c(-c3ccc(Cl)cc3)nc2c1
Mus musculus [1]; Mus musculus, H2K, 48 h
  EC50: 10 µM

## CC(C)C(=O)Nc1ccc2sc(-c3ccc(Cl)cc3)nc2c1
Mus musculus [1]; Mus musculus, H2K, 48 h
  EC50: 1.2 µM

## CCS(=O)(=O)c1ccc2oc(-c3ccc4sccc4c3)nc2c1
[2]
  half-life: 59 min
Mus musculus [3]
  Activity: 86%

## CCS(=O)(=O)c1ccc2oc(-c3cccc(Cl)c3Cl)nc2c1
Mus musculus [3]
  Activity: 40%

## CC(C)C(=O)Nc1ccc2nc(-c3ccc(Cl)cc3)oc2c1
Mus musculus [1]; Mus musculus, H2K, 48 h
  EC50: 3 µM

## Cc1cc2nc(-c3ccc(N)cc3O)oc2cc1C
Mus musculus [4]
  AUC: 10 ng·h/mL
Mus musculus [5]
  Cmax: 10.9 ng/mL
Mus musculus [6]
  Activity: 144.8%
[7]
  solubility kinetic: 1 µM (≈ 0.254 µg/mL)
[8]
  half-life: 22 min
Mus musculus [1]; Mus musculus, H2K, 48 h
  EC50: 0.7 µM
Mus musculus [9]
  Tmax: 5 min
Mus musculus [10]
  t1/2: 40.9 min

## Cc1ccc(-c2nc3c(NC(=O)C(C)C)cccc3o2)cc1
Mus musculus [1]; Mus musculus, H2K, 48 h
  EC50: > 30 µM

## O=C(CCc1ccccc1)Nc1ccc2oc(-c3ccc(Cl)cc3)nc2c1
Mus musculus [1]; Mus musculus, H2K, 48 h
  EC50: > 30 µM

## CCS(=O)(=O)c1ccc2oc(-c3cccc(Cl)c3)nc2c1
Mus musculus [1]; Mus musculus, H2K, 48 h
  EC50: > 30 µM

## CCS(=O)(=O)c1ccc2oc(-c3cccc4ccccc34)nc2c1
Mus musculus [1]; Mus musculus, H2K, 48 h
  EC50: > 30 µM

## C[C@H](N)C(=O)Nc1ccc2oc(-c3ccc(Cl)cc3)nc2c1
Mus musculus [11]
  Activity: 35%

## Cc1ccc(-c2nc3cc(NC(=O)C(C)C)ccc3o2)cc1
Mus musculus [3]
  Activity: 95%

## CCCc1nc2cc(S(=O)(=O)CC)ccc2o1
Mus musculus [3]
  Activity: 14%

## CC(C)CNc1ccc2oc(-c3ccc(Cl)cc3)nc2c1
Mus musculus [1]; Mus musculus, H2K, 48 h
  EC50: > 30 µM

## CCC(=O)Nc1ccc2oc(-c3ccc(Cl)cc3)nc2c1
Mus musculus [11]
  Activity: 85%

## CC(C)C(=O)Nc1ccc2oc(-c3ccc(Cl)cc3)cc2c1
Mus musculus [1]; Mus musculus, H2K, 48 h
  EC50: > 30 µM

## NS(=O)(=O)c1ccc2oc(-c3ccc(Cl)cc3)nc2c1
Mus musculus [12]
  Activity: 60%

## CC(C)C(=O)Nc1ccc2oc(-c3ccc(Cl)c(Cl)c3)nc2c1
Mus musculus [13]
  Activity: 128.2%
Mus musculus [1]; Mus musculus, H2K, 48 h
  EC50: 1.5 µM

## CCS(=O)(=O)c1ccc2oc(-c3ccc(Oc4ccccc4)cc3)nc2c1
Mus musculus [1]; Mus musculus, H2K, 48 h
  EC50: > 30 µM

## O=C(Nc1ccc2oc(-c3ccccc3)nc2c1)c1ccccc1
Mus musculus [1]; Mus musculus, H2K, 48 h
  EC50: > 30 µM

## CCCC(=O)Nc1ccc2oc(-c3ccccc3)nc2c1
Mus musculus [1]; Mus musculus, H2K, 48 h
  EC50: 3 µM

## CC(C)C(=O)Nc1cc2oc(-c3ccc(Cl)cc3)nc2cc1Cl
Mus musculus [1]; Mus musculus, H2K, 48 h
  EC50: > 30 µM

## CC(C)C(=O)Nc1ccc2nc(-c3cccc(Cl)c3Cl)oc2c1
Mus musculus [1]; Mus musculus, H2K, 48 h
  EC50: > 30 µM

## CS(=O)(=O)c1ccc2oc(-c3ccc(Cl)cc3)nc2c1
Mus musculus [3]
  Activity: 53%

## CC(C)C(=O)Nc1ccc2oc(-c3ccc(F)cc3)nc2c1
[8]
  half-life: 16.1 min
Mus musculus [1]; Mus musculus, H2K, 48 h
  EC50: 0.9 µM

## CCC(=O)Nc1ccc2oc(-c3ccccc3)nc2c1
Mus musculus [1]; Mus musculus, H2K, 48 h
  EC50: 0.8 µM

## CC(C)S(=O)(=O)Nc1ccc2oc(-c3ccc(Cl)cc3)nc2c1
Mus musculus [1]; Mus musculus, H2K, 48 h
  EC50: > 30 µM

## CCN(CC)c1ccc(-c2nc3cc(NC(=O)C(C)C)ccc3o2)cc1
Mus musculus [3]
  Activity: 12%

## CC(C)C(=O)Nc1ccc2oc(-c3ccc(C(F)(F)F)cc3)nc2c1
Mus musculus [3]
  Activity: 22%

## CCN(CC)S(=O)(=O)c1ccc2oc(-c3ccc(Cl)cc3)nc2c1
Mus musculus [3]
  Activity: 28%

## CC(C)C(=S)Nc1ccc2oc(-c3ccc(Cl)cc3)nc2c1
Mus musculus [1]; Mus musculus, H2K, 48 h
  EC50: > 30 µM

## CC(C)c1ccc2oc(-c3ccc(N)cc3O)nc2c1
Mus musculus [1]; Mus musculus, H2K, 48 h
  EC50: 1 µM

## CC(C)S(=O)(=O)c1ccc2oc(-c3ccc(Cl)cc3)nc2c1
Mus musculus [1]; Mus musculus, H2K, 48 h
  EC50: 10.2 µM

## CCS(=O)(=O)c1ccc2oc(-c3ccc4ccccc4c3)nc2c1 [EZUTROMID]
[14]
  AUC: 7000 ng·h/mL
[2]
  half-life: 105 min
[15]
  Tmax: 15 min
Mus musculus [6]
  Activity: 143%
[7]
  solubility kinetic: 3 µM (≈ 1.01 µg/mL)
[8]
  half-life: 81.5 min
Mus musculus [1]; Mus musculus, H2K, 48 h
  EC50: 1.8 µM
Mus musculus [1]; h2k
  EC50: 0.91 µM
[16]
  Cmax: 1490 ng/mL

## CCS(=O)(=O)c1ccc2nc(-c3ccc(Cl)cc3)oc2c1
Mus musculus [1]; Mus musculus, H2K, 48 h
  EC50: > 30 µM

## Nc1ccc2oc(-c3ccc(Cl)c(Cl)c3)nc2c1
Mus musculus [11]
  Activity: 107%

## O=S(=O)(O)c1ccc2oc(-c3ccc(Cl)cc3)nc2c1
Mus musculus [1]; Mus musculus, H2K, 48 h
  EC50: > 30 µM

## COc1ccc(-c2nc3cc(NC(=O)C(C)C)ccc3o2)cc1
Mus musculus [3]
  Activity: 132%

## CC(C)C(=O)Nc1ccc2oc(-c3cc(Cl)ccc3Cl)nc2c1
Mus musculus [1]; Mus musculus, H2K, 48 h
  EC50: > 30 µM

— ChEMBL document CHEMBL1772981, “Discovery of 2-arylbenzoxazoles as upregulators of utrophin production for the treatment of Duchenne muscular dystrophy” (J Med Chem, 2011)
